Activity calls are given as the source filed them.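 Rule for the calls: active = growth inhibition above a set limit, 3 SD over mean compound inhibition, in both replicates (cut at about 43% in these data); inconclusive = above the limit in only one replicate; inactive = at or below the limit in both replicates.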
Assay: Restrictive medium S. cerevisiae growth inhibition, OD615, pilot screen of yeast lifespan reduction project, restrictive growth control (AID 706);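 note: modified DeaD lifespan yeast strain shifted to restrictive glucose medium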
Details: OD615, 48 h, at 10 µM, active compounds read high
Outline: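 Material: engineered S. cerevisiae DeaD strain / Medium: glucose-based CSMM-D restrictive medium / Compound: single dose of 10 µM compound final, 0.25% DMSO / Timing: 4 h pre-incubation, 48 h exposure at 30 °C / Technique: OD615 absorbance reading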

Growth inhibition, inactive:
CC(CCc1ccccc1)NC(=O)C1CCCN(c2nnc(-n3cccc3)s2)C1 (centres undefined) 0.105%, O=C(c1cc(C2CC2)on1)N1CCN(C(c2ccccc2)c2ccccc2)CC1 -18.4%, O=C(C1COc2ccccc2O1)N1CCCC1 (centres undefined) -10.1%, CCCCOC(=O)Nc1nc2ccc(OC)cc2s1 -16.4%, CCn1cc(C(=O)NCC2CCCO2)c(=O)c2cc(S(=O)(=O)N(C)C3CCCCC3)ccc21 (centres undefined) -2.37%, CCCNC(=O)CS(=O)(=O)Cc1nc(-c2cccc(OC)c2)oc1C -2.08%, CC(=O)C1=C(N2CCCCC2)CCC1=O 4.54%, CCOC(=O)C1CCN(Cc2ccc(F)c(Br)c2)CC1 -1.05%, Cc1ccc(N(C(=O)c2ccncc2)C2C=CS(=O)(=O)C2)cc1 (centres undefined) -14%, COc1ccc(CCNC(=O)C2(C)CCC(=O)N2Cc2ccc3c(c2)OCO3)cc1OC (centres undefined) -25.8%, COc1ccc(C2c3c(oc4ccccc4c3=O)C(=O)N2c2ccc(C)cn2)cc1OC (centres undefined) -0.265%, CCn1cc(C(=O)NCCCOC)c(=O)c2cc(S(=O)(=O)N(C)C)ccc21 -9.63%, Cc1cc(C)nc(/N=C2\NC(=O)CC(C(=O)O)N2c2ccc(Cl)cc2)n1 (centres undefined) 5.68%, O=C(O)c1ccccc1S(=O)(=O)NCC(O)COc1ccc(Br)cc1 (centres undefined) -22.2%, COC(=O)Cn1c(=NC(=O)CSCC(=O)Nc2cc(C)on2)sc2ccccc21 -19.8%, COc1ccc(S(=O)(=O)N(CC(=O)N2CCN(c3ccccc3OC)CC2)c2ccccc2)cc1 -11.3%, CCOc1ccccc1NC(=O)CC1Nc2cc(C)c(C)cc2NC1=O (centres undefined) -12.1%, COc1ccc(N2Cc3ccccc3C2)cc1Cl -10.6%, CCOC(=O)C(CC)n1nc(C)n2c(cc3sccc32)c1=O (centres undefined) 1.69%, CCOC(=O)C(CC)(CCC(=O)O)c1csc(N)n1 (centres undefined) -9.94%, CCOc1ccc(NC(=O)CN2C(=O)C3CCCN3C2=O)cc1 (centres undefined) -13.8%, CCOC(=O)N1CCN(C(=O)COc2ccc(S(=O)(=O)NC(C)C)cc2)CC1 -20.2%, O=C(NC1CCCc2ccccc21)c1ccc(CNc2c(N3CCOCC3)c(=O)c2=O)cc1 (centres undefined) -2.73%, CNC(=O)c1ccsc1NC(=O)c1ccccc1 14.5%, N#Cc1cc2c(nc1SCC(=O)N1CCCCC1)CCCC2 -1.56%, COc1ccc(N2CCN(c3oc(COc4ccccc4Cl)nc3C#N)CC2)cc1 -5.2%, COc1ccccc1S(=O)(=O)Cc1ccc(C(=O)N2CCN(c3ccc(C)cc3)C(C)C2)o1 (centres undefined) -15.2%, CCOC(=O)N1CCC(c2cc(=O)n3[nH]c(C)c(-c4ccc(F)cc4)c3n2)CC1 9.87%, O=C1CCCC2=C1C(c1cccc(Br)c1)n1nc(-c3ccco3)nc1N2 (centres undefined) -0.21%, CCc1ccccc1NC(=O)c1cnc2n(c1=O)CCS2 1.6%, CC(CCc1ccco1)NC(=O)Cn1ncc2c1-c1ccccc1OC2 (centres undefined) -19%, COc1cccc(NC(=O)C2CCCN(S(=O)(=O)c3cccc4cccnc34)C2)c1 (centres undefined) -6.68%, COc1ccc(C(=O)Nc2nncs2)c(OC)c1 -11.7%, CNC(=O)c1ccccc1NC(=O)c1c(O)c2c([nH]c1=O)CCCC2 -10.1%, Cc1occc1C(=O)N1CCN(Cc2ccccc2)CC1 -15.5%, CN(C)CCCN1C(=O)CSC1c1ccccc1 (centres undefined) -1.53%, CCc1ccc(N(CC(=O)NC2CCCC2)S(=O)(=O)c2c(C)noc2C)cc1 3.27%, CSc1cccc(NC(=O)C2CCN(S(=O)(=O)c3ccc(F)cc3)CC2)c1 -13.7%, O=C(CSc1nnc(Cn2c(=O)sc3ccccc32)n1-c1ccccc1)Nc1nccs1 27.2%
